In ChEMBL document CHEMBL1255501, “Heteroresistance of Cryptococcus gattii to fluconazole” (2010):
Active and inactive are the calls of the source. The calls are words filed in the database; no cut-off is given here.

What was measured:
[1] = test system: Cryptococcus gattii species complex; assay: Antimicrobial activity against Cryptococcus gattii serotype B isolate B5765 assessed as concentration required for heteroresistance; type: functional, Cryptococcus bacillisporus
Method in brief: (§1)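 Fluconazole spot test: 10-fold serial dilutions of each single-colony-purified strain spotted on YPD agar alone and YPD agar with fluconazole at 4 to 128 μg/ml. The level of heteroresistance to fluconazole (LHF) is the lowest drug concentration at which minor resistant subpopulations emerge within the spot.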

[2] = test system: Cryptococcus deuterogattii; assay: Antimicrobial activity against Cryptococcus gattii serotype B isolate NIH444 assessed as heteroresistant isolates at 8 ug/ml; type: functional, Cryptococcus bacillisporus
Method in brief: (§2)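 Population analysis: cells suspended in sterile saline at 1 × 10³ to 4 × 10³ CFU/ml and plated on plain YPD agar or YPD agar with various fluconazole concentrations. Plates incubated at 30°C for 72 h. The resistant subpopulation at each concentration is recorded as a percentage of the population.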

[3] = test system: Cryptococcus gattii species complex; assay: Antimicrobial activity against Cryptococcus gattii serotype C isolate H0058-1-818 assessed as heteroresistant isolates at 8 ug/ml; type: functional, Cryptococcus bacillisporus
Method in brief: (§3)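 Population analysis: saline cell suspensions (1 × 103 to 4 × 10^3 CFU/ml) plated on plain YPD agar or YPD agar with various fluconazole concentrations; growth recorded after 72 h at 30°C; percentage of resistant subpopulation at each drug level calculated relative to drug-free plate growth.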

[4] = test system: Cryptococcus gattii species complex; assay: Antimicrobial activity against Cryptococcus gattii serotype C isolate H0058-1-78 assessed as concentration required for heteroresistance; type: functional, Cryptococcus bacillisporus
[5] = test system: Cryptococcus gattii species complex; assay: Antimicrobial activity against Cryptococcus gattii serotype C isolate NIH18 assessed as heteroresistant isolates at 32 ug/ml; type: functional, Cryptococcus bacillisporus, serotype B isolate  NIH18; method in brief: as §3
[6] = test system: Cryptococcus deuterogattii; assay: Antimicrobial activity against Cryptococcus gattii serotype B isolate NIH444 assessed as concentration required for heteroresistance; type: functional, Cryptococcus bacillisporus; method in brief: as §1
[7] = test system: Cryptococcus gattii species complex; assay: Antimicrobial activity against Cryptococcus gattii serotype B isolate NIH409 assessed as heteroresistant isolates at 8 ug/ml; type: functional, Cryptococcus bacillisporus; method in brief: as §2
[8] = test system: Cryptococcus gattii species complex; assay: Antimicrobial activity against Cryptococcus gattii serotype B isolate NIH412 assessed as concentration required for heteroresistance; type: functional, Cryptococcus bacillisporus; method in brief: as §1
[9] = test system: Cryptococcus gattii species complex; assay: Antimicrobial activity against Cryptococcus gattii serotype B isolate NIH767 assessed as concentration required for heteroresistance; type: functional, Cryptococcus bacillisporus; method in brief: as §1
[10] = test system: Cryptococcus gattii species complex; assay: Antimicrobial activity against fluconazole-resistant Cryptococcus gattii serotype B isolate RAM15 at 256 ug/ml; type: functional, organism-based; details: Cryptococcus bacillisporus
[11] = test system: Cryptococcus gattii species complex; assay: Antimicrobial activity against Cryptococcus gattii serotype C isolate NIH298 assessed as heteroresistant isolates at 4 ug/ml; type: functional, Cryptococcus bacillisporus
Method in brief: (§4)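 Cell suspensions of 1 × 10^3 to 4 × 10^3 CFU/ml were made in sterile saline and plated on plain YPD agar or YPD agar with various fluconazole concentrations. Plates were incubated at 30°C for 72 h, and the percentage of resistant subpopulation emerging was recorded.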

[12] = test system: Cryptococcus gattii species complex; assay: Antimicrobial activity against Cryptococcus gattii serotype B isolate RB-1 assessed as concentration required for heteroresistance; type: functional, Cryptococcus bacillisporus
[13] = test system: Cryptococcus gattii species complex; assay: Antimicrobial activity against Cryptococcus gattii serotype B isolate NIH744 assessed as concentration required for heteroresistance; type: functional, Cryptococcus bacillisporus; method in brief: as §1
[14] = test system: Cryptococcus gattii species complex; assay: Antimicrobial activity against Cryptococcus gattii serotype B isolate NIH286 assessed as heteroresistant isolates at 32 ug/ml; type: functional, Cryptococcus bacillisporus; method in brief: as §2
[15] = test system: Cryptococcus gattii species complex; assay: Antimicrobial activity against Cryptococcus gattii serotype B isolate NIH412 assessed as heteroresistant isolates at 4 ug/ml; type: functional, Cryptococcus bacillisporus; method in brief: as §2
[16] = test system: Cryptococcus gattii species complex; assay: Antimicrobial activity against Cryptococcus gattii serotype B isolate NIH367 assessed as heteroresistant isolates at 4 ug/ml; type: functional, Cryptococcus bacillisporus; method in brief: as §2
[17] = test system: Cryptococcus gattii species complex; assay: Antimicrobial activity against Cryptococcus gattii serotype B isolate RB-17 assessed as concentration required for heteroresistance; type: functional, Cryptococcus bacillisporus
[18] = test system: Cryptococcus gattii species complex; assay: Antimicrobial activity against Cryptococcus gattii serotype C isolate NIH312 assessed as concentration required for heteroresistance; type: functional, Cryptococcus bacillisporus
Method in brief: (§5)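 […] on YPD agar at 4 to 128 μg/ml. The lowest drug concentration at which minor resistant subpopulations emerged within the patch was scored as the strain's level of heteroresistance.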

[19] = test system: Cryptococcus gattii species complex; assay: Antimicrobial activity against Cryptococcus gattii serotype C isolate H0058-1-2086 assessed as concentration required for heteroresistance; type: functional, Cryptococcus bacillisporus
[20] = test system: Cryptococcus gattii species complex; assay: Antimicrobial activity against Cryptococcus gattii serotype C isolate H0058-1-1686 assessed as heteroresistant isolates at 4 ug/ml; type: functional, Cryptococcus bacillisporus; method in brief: as §3
[21] = test system: Cryptococcus gattii species complex; assay: Antimicrobial activity against Cryptococcus gattii serotype C isolate NIH298 assessed as heteroresistant isolates at 2 ug/ml; type: functional, Cryptococcus bacillisporus; method in brief: as §4
[22] = test system: Cryptococcus bacillisporus; assay: Antimicrobial activity against Cryptococcus gattii serotype C isolate NIH191 assessed as heteroresistant isolates at 32 ug/ml; type: functional; method in brief: as §3
[23] = test system: Cryptococcus deuterogattii; assay: Antimicrobial activity against Cryptococcus gattii serotype B isolate NIH444 assessed as heteroresistant isolates at 4 ug/ml; type: functional, Cryptococcus bacillisporus; method in brief: as §2
[24] = test system: Cryptococcus bacillisporus; assay: Antimicrobial activity against Cryptococcus gattii serotype C isolate NIH191 assessed as heteroresistant isolates at 8 ug/ml; type: functional; method in brief: as §4
[25] = test system: Cryptococcus gattii species complex; assay: Antimicrobial activity against Cryptococcus gattii serotype B isolate RAM-002 assessed as concentration required for heteroresistance; type: functional, Cryptococcus bacillisporus
[26] = test system: Cryptococcus gattii species complex; assay: Antimicrobial activity against Cryptococcus gattii serotype B isolate NIH200 assessed as concentration required for heteroresistance; type: functional, Cryptococcus bacillisporus; method in brief: as §1
[27] = test system: Cryptococcus gattii species complex; assay: Antimicrobial activity against Cryptococcus gattii serotype B isolate NIH535 assessed as heteroresistant isolates at 2 ug/ml; type: functional, Cryptococcus bacillisporus; method in brief: as §2
[28] = test system: Cryptococcus gattii species complex; assay: Antimicrobial activity against Cryptococcus gattii serotype B isolate VPB572-058 assessed as heteroresistant isolates at 32 ug/ml; type: functional, Cryptococcus bacillisporus; method in brief: as §3
[29] = test system: Cryptococcus gattii species complex; assay: Antimicrobial activity against Cryptococcus gattii serotype B isolate NIH771 assessed as heteroresistant isolates at 4 ug/ml; type: functional, Cryptococcus bacillisporus; method in brief: as §3
[30] = test system: Cryptococcus gattii species complex; assay: Antimicrobial activity against Cryptococcus gattii serotype B isolate NIH535 assessed as heteroresistant isolates at 4 ug/ml; type: functional, Cryptococcus bacillisporus; method in brief: as §2
[31] = test system: Cryptococcus gattii species complex; assay: Antimicrobial activity against Cryptococcus gattii serotype B isolate VPB572-058 assessed as heteroresistant isolates at 16 ug/ml; type: functional, Cryptococcus bacillisporus; method in brief: as §3
[32] = test system: Cryptococcus gattii species complex; assay: Antimicrobial activity against Cryptococcus gattii serotype C isolate H0058-1-2023 assessed as heteroresistant isolates at 4 ug/ml; type: functional, Cryptococcus bacillisporus; method in brief: as §3
[33] = test system: Cryptococcus gattii species complex; assay: Antimicrobial activity against Cryptococcus gattii serotype B isolate B5765 assessed as heteroresistant isolates at 4 ug/ml; type: functional, Cryptococcus bacillisporus; method in brief: as §2
[34] = test system: Cryptococcus gattii species complex; assay: Antimicrobial activity against Cryptococcus gattii serotype B isolate RB3 assessed as heteroresistant isolates at 4 ug/ml; type: functional, Cryptococcus bacillisporus; method in brief: as §3
[35] = test system: Cryptococcus gattii species complex; assay: Antimicrobial activity against Cryptococcus gattii serotype B isolate RB14 assessed as heteroresistant isolates at 8 ug/ml; type: functional, Cryptococcus bacillisporus; method in brief: as §3
[36] = test system: Cryptococcus gattii species complex; assay: Antimicrobial activity against Cryptococcus gattii serotype B isolate NIH184 assessed as heteroresistant isolates at 4 ug/ml; type: functional, Cryptococcus bacillisporus; method in brief: as §2
[37] = test system: Cryptococcus gattii species complex; assay: Antimicrobial activity against Cryptococcus gattii serotype B isolate NIH412 assessed as heteroresistant isolates at 2 ug/ml; type: functional, Cryptococcus bacillisporus; method in brief: as §2
[38] = test system: Cryptococcus gattii species complex; assay: Antimicrobial activity against Cryptococcus gattii serotype B isolate NIH286 assessed as heteroresistant isolates at 8 ug/ml; type: functional, Cryptococcus bacillisporus; method in brief: as §2
[39] = test system: Cryptococcus gattii species complex; assay: Antimicrobial activity against Cryptococcus gattii serotype C isolate NIH403 assessed as concentration required for heteroresistance; type: functional, Cryptococcus bacillisporus; method in brief: as §5
[40] = test system: Cryptococcus gattii species complex; assay: Antimicrobial activity against Cryptococcus gattii serotype C isolate H0058-1-78 assessed as heteroresistant isolates at 8 ug/ml; type: functional, Cryptococcus bacillisporus; method in brief: as §3
[41] = test system: Cryptococcus gattii species complex; assay: Antimicrobial activity against Cryptococcus gattii serotype C isolate NIH113 assessed as heteroresistant isolates at 16 ug/ml; type: functional, Cryptococcus bacillisporus; method in brief: as §3
[42] = test system: Cryptococcus gattii species complex; assay: Antimicrobial activity against Cryptococcus gattii serotype C isolate H0058-1-2023 assessed as heteroresistant isolates at 2 ug/ml; type: functional, Cryptococcus bacillisporus; method in brief: as §3
[43] = test system: Cryptococcus gattii species complex; assay: Antimicrobial activity against Cryptococcus gattii serotype B isolate NIH189 assessed as heteroresistant isolates at 16 ug/ml; type: functional, Cryptococcus bacillisporus; method in brief: as §2

Work on `OC(Cn1cncn1)(Cn1cncn1)c1ccc(F)cc1F` [FLUCONAZOLE] yielded an Activity [1] of 16 µg/mL, an Activity [2] of 100% and an Activity [3] of 100%. The Activity [4] was 32 µg/mL, the Activity [5] was 0.44% and the Activity [6] was 32 µg/mL. For the same compound, the Activity [7] was 100%, the Activity [8] was 4 µg/mL and the Activity [9] was 32 µg/mL. The Activity [10] was “inactive”, the Activity [11] was 100% and the Activity [12] was 32 µg/mL. It also gave an Activity [13] of 32 µg/mL, an Activity [14] of 0.06% and an Activity [15] of 0.07%. For the same compound, the Activity [16] was 100%, the Activity [17] was 32 µg/mL and the Activity [18] was 32 µg/mL. The Activity [19] was 32 µg/mL, the Activity [20] was 100% and the Activity [21] was 100%. For the same compound, the Activity [22] was 20%, the Activity [23] was 100% and the Activity [24] was 100%. For the same compound, the Activity [25] was 32 µg/mL, the Activity [26] was 4 µg/mL and the Activity [27] was 100%. It also gave an Activity [28] of 1.6%, an Activity [29] of 100% and an Activity [30] of 0.1%. For the same compound, the Activity [31] was 100%, the Activity [32] was 100% and the Activity [33] was 100%. The Activity [34] was 100%, the Activity [35] was 100% and the Activity [36] was 100%. For the same compound, the Activity [37] was 100%, the Activity [38] was 100% and the Activity [39] was 16 µg/mL. It also gave an Activity [40] of 100%, an Activity [41] of 100% and an Activity [42] of 100%. It also gave an Activity [43] of 0.7%.
